{
  "source": "paper PMC7900901",
  "about": "(SLAS discovery : advancing life sciences R & D, 2017)",
  "format_in_all_cases": "biochemical",
  "key": {"[1]": {"molecular_target": "T1, human TDP1 (Homo sapiens, UniProt Q9NUW8)", "T1 sequence (Q9NUW8 whole entry)": "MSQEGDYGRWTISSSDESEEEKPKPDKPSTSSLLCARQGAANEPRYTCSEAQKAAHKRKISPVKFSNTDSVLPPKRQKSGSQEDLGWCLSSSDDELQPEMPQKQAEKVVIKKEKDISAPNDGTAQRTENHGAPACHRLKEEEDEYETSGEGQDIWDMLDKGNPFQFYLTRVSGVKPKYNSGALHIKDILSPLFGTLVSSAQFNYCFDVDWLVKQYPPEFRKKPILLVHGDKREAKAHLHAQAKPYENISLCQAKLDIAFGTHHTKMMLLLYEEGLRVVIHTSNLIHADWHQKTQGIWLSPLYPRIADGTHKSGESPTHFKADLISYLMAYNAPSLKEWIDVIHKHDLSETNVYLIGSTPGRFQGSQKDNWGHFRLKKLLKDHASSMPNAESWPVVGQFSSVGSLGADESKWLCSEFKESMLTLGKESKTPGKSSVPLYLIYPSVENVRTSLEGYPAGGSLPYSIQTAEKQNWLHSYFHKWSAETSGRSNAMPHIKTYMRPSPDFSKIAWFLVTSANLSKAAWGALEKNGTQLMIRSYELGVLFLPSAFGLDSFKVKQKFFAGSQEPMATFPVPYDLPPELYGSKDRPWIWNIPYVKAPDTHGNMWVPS", "assay": "Reversibility of inhibition by preincubation and rapid dilution", "conditions": "for Recovery of the uninhibited control rate: after preincubation with compound for 1 h, rapid dilution; for Reversibility of inhibition: preincubation at 10X IC50 for 1 h, 100-fold dilution"}, "[2]": {"molecular_target": "T1, human TDP1", "assay": "Mechanism of inhibition, substrate/inhibitor matrix", "in_short": "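Full-length TDP1 was preincubated with test compound on ice for 1 h. Then eosin/TAMRA FRET substrate was added, […] twofold dilutions from 2.25 to 0.035 μM, with three inhibitor levels plus a no-inhibitor control. Final TDP1 was 500 pM in PBS pH 8.0 buffer. Eosin fluorescence (ex 525/em 545 nm) was read over about 1 h at 28 °C. Rate versus substrate data were fitted to competitive, noncompetitive (pure and mixed) and uncompetitive models, with the best fit chosen by Akaike's Information Criterion.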"}, "[3]": {"molecular_target": "T1, human TDP1", "assay": "Continuous FRET assay, IC50 determination of inhibitors of TDP1"}, "[4]": {"conditions": "500 pM TDP1, 1.5 μM FRET substrate, 1 h preincubation"}},
  "note": "Entries after “also recorded” stand apart in the source; their conditions may differ. Read-outs that look alike come from different tables or passages of the source.",
  "data": [
    {"smiles": "CC(C)=CCC12OC1(O)C(=O)c1c(O)cccc1C2=O", "note": "(centres unmarked) [2,3-epoxy-8-hydroxy-lapachol]", "values": [
      {"measurement": "Recovery of the uninhibited control rate", "setting": "[1]", "value": 90, "unit": "%"},
      {"measurement": "Reversibility of inhibition", "setting": "[1]", "value": "fully reversible"},
      {"measurement": "Mechanism of inhibition", "setting": "[2]; inhibitor at 0, 6.6, 20 and 60 μM, Akaike's Information Criterion", "value": "mixed-type noncompetitive mechanism"},
      {"measurement": "Ki", "setting": "[2]; read-out: Kie (inhibition constant for TDP1 alone), mixed noncompetitive model", "value": "40.9 ± 14.1", "unit": "µM"}
    ]},
    {"smiles": "O=C(O)C1=CC(=C(c2ccc(O)c(C(=O)O)c2)c2ccc(O)c(C(=O)O)c2)C=CC1=O", "note": "[Aurintricarboxylic acid, reference compound]", "values": [
      {"measurement": "Recovery of the uninhibited control rate", "setting": "[1]", "value": 90, "unit": "%"}
    ]},
    {"smiles": "CC(=O)Oc1ccc2ccc(=O)oc2c1OC(C)=O", "note": "[Daphnetin diacetate]", "values": [
      {"measurement": "IC50", "setting": "[3]", "value": "1.1 ± 0.2", "unit": "µM"}
    ]},
    {"smiles": "C[C@@]12CCC(=O)c3coc(c31)C(=O)c1cc3c(O)ccc(OS(=O)(=O)O)c3cc12.[Na+]", "note": "[Halenaquinol sulfate]", "values": [
      {"measurement": "IC50", "setting": "[3]; [4]", "value": "24 ± 1.1", "unit": "µM"},
      {"measurement": "Reversibility of inhibition", "setting": "[1]", "value": "irreversibly inhibited TDP1; also recorded: irreversibly inhibiting TDP1"}
    ]},
    {"smiles": "C[C@@]12CCC(=O)c3coc(c31)C(=O)c1cc3c(cc12)C(=O)C=CC3=O", "note": "[Halenaquinone]", "values": [
      {"measurement": "IC50", "setting": "[3]; [4]", "value": "26 ± 1", "unit": "µM"},
      {"measurement": "Reversibility of inhibition", "setting": "[1]", "value": "irreversibly inhibited TDP1; also recorded: irreversibly inhibiting TDP1"},
      {"measurement": "Reversibility of inhibition", "setting": "[1]; listed as Halenoquinone", "value": "irreversible inhibition"}
    ]},
    {"smiles": "C[C@H](O)C#CC#CC#CC#CCCCCCCCC(=O)O", "note": "[Minquartynoic acid]", "values": [
      {"measurement": "IC50", "setting": "[3]", "value": "52 ± 1", "unit": "µM"}
    ]},
    {"smiles": "C[C@@]12CCCc3coc(c31)C(=O)c1cc3c(cc12)C(=O)C=CC3=O", "note": "[Xestoquinone]", "values": [
      {"measurement": "IC50", "setting": "[3]", "value": "93 ± 1.1", "unit": "µM"}
    ]},
    {"smiles": "COC[C@H]1OC(=O)c2coc3c2[C@@]1(C)C1=C(C3=O)[C@@H]2CCC(=O)[C@@]2(C)C[C@H]1OC(C)=O", "note": "[wortmannin, reference compound]", "values": [
      {"measurement": "Inhibition of TDP1", "setting": "[3]; concentrations up to 500 μM", "value": "unable to inhibit TDP1; also recorded: did not inhibit TDP1"}
    ]}
  ]
}
